Assay results from ChEMBL document CHEMBL1143148, “Influence of heterocyclic and oxime-containing farnesol analogs on quorum sensing and pathogenicity in Candida albicans” (Bioorg Med Chem, 2008).
Activity calls are given as the source filed them. No cut-off for these calls is given here.

Columns and labels:
Candida albicans [1] = test: Enhancement of pathogen virulence in Candida albicans A72 infected mouse model of disseminated candidiasis assessed as mortality at 20 mM, ip after 60 hrs of infection relative to control; format: functional, organism-based
Procedure, shortened: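 Mice inoculated by tail vein with C. albicans A72 at 5 · 10⁶ or 2 · 10⁶ cells, 45 mice per inoculum, split into 3 groups of 15. Each group received IP 1 ml of either 0.5% Tween 80 in saline (control) or a 20 mM analog solution in 0.5% Tween 80 in sterile nonpyrogenic saline. Mortality was followed over time.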

Candida albicans [2] = test: Protection against Candida albicans A72 infected mouse model of disseminated candidiasis assessed as mortality at 20 mM, ip; format: functional, organism-based
Procedure, shortened: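 Mice inoculated by tail vein with C. albicans A72 at 5 × 10⁶ or 2 × 10⁶ cells, 15 per group. Each got 1 ml IP of a 20 mM analog solution in 0.5% Tween 80 in saline, or a vehicle control injection. Mortality followed over time.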

Candida albicans [3] = test: Effect on rate of cell growth in Candida albicans at > 100 uM; format: functional, organism-based
Mus musculus = test: Toxicity against ip dosed mouse after 14 days; format: organism-based; details: in vivo, 336 h
Candida albicans [4] = test: Effect on quorum sensing in Candida albicans assessed as inhibition of germ tube formation; format: functional, organism-based
Procedure, shortened: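 Undifferentiated C. albicans cells inoculated to a final 1–2 × 10⁷ cells/ml in 2.5 mM N-acetyl glucosamine buffered to pH 7. Incubated 4 h at 37 °C with shaking at 200 rpm. Percentage of cells forming germ tubes then scored and inhibition relative to untreated cells taken. Triplicate readings.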

Compound	IC50 (Candida albicans [4])	Activity (Candida albicans [1])	Activity (Candida albicans [2])	Activity (Candida albicans [3])	Activity (Mus musculus)
CC(C)=CCC/C(C)=C/CCc1nnn[nH]1	7 µM	Active	inactive	inactive	Non-toxic
CC(C)=CCC/C(C)=C/Cc1nnn[nH]1	> 50 µM			inactive	
CC(C)=CCC/C(C)=C/CC/C(C)=C/C=N/O	5 µM			inactive	Toxic
CO/N=C/C=C(\C)CC/C=C(\C)CCC=C(C)C	≥ 100 µM			inactive	
CC(C)=CCC/C(C)=C/CSc1c[nH]nn1	3 µM				
CC(C)=C/C=C/C(C)=C/C=C/C(C)=C/C=N/O	10 µM			inactive	
CC(C)=CCC/C(C)=C/CSc1ncc[nH]1	> 50 µM				
CC(C)=CCC/C(C)=C/CSc1nn[nH]n1	> 50 µM				
C(=C\c1nn[nH]n1)/c1ccccc1	10 µM			inactive	

More lines, main results first:

IC50 (Candida albicans [4])	Compound	Activity (Candida albicans [1])	Activity (Candida albicans [2])	Activity (Candida albicans [3])	Activity (Mus musculus)
1 µM	CC(C)=CCC/C(C)=C/CSc1nc[nH]n1		inactive		Non-toxic
1 µM	CC(C)=CCC/C(C)=C/CC/C(C)=C/CO [FARNESOL]			inactive	Non-toxic
3 µM	CCCCCCCCCc1nnn[nH]1			inactive	Non-toxic
1 µM	CC(C)=CCC/C(C)=C/CCc1c[nH]nn1				
